In ChEMBL document CHEMBL1147479, “Synthesis and biological evaluation of benzimidazole-4,7-diones that inhibit vascular smooth muscle cell proliferation” (Bioorg Med Chem Lett, 2004):

Species: Rattus norvegicus
Test: Inhibitory activity against the PDGF-induced proliferation of rat aortic smooth muscle cell (RAoSMC)
Type: functional, organism-based
How it was run: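 Smooth muscle cells isolated from rat thoracic aorta, kept in DMEM with 10% FBS. Seeded in triplicate at 1×10³ cells/well and grown 24 h, then starved in 0.2% FBS for 72 h. Treated for 48 h in DMEM with PDGF (5 ng/mL) and 5% FBS. Proliferation read by WST-1 uptake (colorimetric); IC50 derived by comparison with mycophenolic acid standard.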

SMILES | IC50 [nM]
O=C1C(Cl)=C(Nc2ccccc2)C(=O)c2[nH]cnc21 | 5500
O=C1C(Cl)=C(Nc2cccc(Br)c2)C(=O)c2[nH]cnc21 | 1600
O=C1C(Br)=C(Nc2ccc(F)cc2)C(=O)c2[nH]cnc21 | 1000
O=C1C(Br)=C(Nc2cccc(I)c2)C(=O)c2[nH]cnc21 | 2500
Cc1nc2c([nH]1)C(=O)/C(=N/c1ccc(F)c(F)c1F)C(Cl)=C2O | 1100
COc1ccc(OC)c2[nH]cnc12 | > 100000
Cc1nc2c([nH]1)C(=O)/C(=N/c1ccccc1)C(Cl)=C2O | 800
Cc1ccc(NC2=C(Br)C(=O)c3nc[nH]c3C2=O)cc1 | 1000
Cc1nc2c([nH]1)C(=O)/C(=N/c1cccc(Br)c1)C(Cl)=C2O | 1000
Cc1nc2c([nH]1)C(=O)/C(=N/c1ccc(F)cc1)C(Cl)=C2O | 3000
O=C1C(Cl)=C(Nc2ccccc2)C(=O)c2[nH]c(C(F)(F)F)nc21 | 50000
Cc1nc2c([nH]1)C(=O)/C(=N/c1cccc(Cl)c1)C(Cl)=C2O | 900
O=C1C(Cl)=C(Nc2cccc(Cl)c2)C(=O)c2[nH]cnc21 | 1400
O=C1C(Cl)=C(Nc2cccc(I)c2)C(=O)c2[nH]cnc21 | 1300
O=C1C(Br)=C(Nc2ccc(Cl)cc2)C(=O)c2[nH]cnc21 | 4000
O=C1C(Br)=C(Nc2ccccc2)C(=O)c2[nH]cnc21 | 1100
O=C1C(Cl)=C(Nc2ccc(I)cc2)C(=O)c2[nH]c(C(F)(F)F)nc21 | 25000
O=C1C(Cl)=C(Nc2ccc(Cl)cc2)C(=O)c2[nH]c(C(F)(F)F)nc21 | 15000

SMILES | IC50 [nM]
Cc1ccc(NC2=C(Cl)C(=O)c3nc(C(F)(F)F)[nH]c3C2=O)cc1 | 40000
COc1ccc(OC)c2[nH]c(C)nc12 | > 100000
O=C1C(Cl)=C(Nc2ccc(I)cc2)C(=O)c2[nH]cnc21 | 1300
O=C1C(Cl)=C(Nc2ccc(F)cc2)C(=O)c2[nH]c(C(F)(F)F)nc21 | 12000
Cc1nc2c([nH]1)C(=O)/C(=N/c1ccc(I)cc1)C(Cl)=C2O | 1000
O=C1C(Cl)=C(Nc2ccc(F)cc2)C(=O)c2[nH]cnc21 | 1200
Cc1nc2c([nH]1)C(=O)/C(=N/c1ccc(F)cc1F)C(Cl)=C2O | 1200
Cc1ccc(NC2=C(Cl)C(=O)c3nc[nH]c3C2=O)cc1 | 1400
O=C1C(Cl)=C(Nc2ccc(C(F)(F)F)cc2)C(=O)c2[nH]cnc21 | 2500
O=C1C(Cl)=C(Nc2ccc(C(F)(F)F)cc2)C(=O)c2[nH]c(C(F)(F)F)nc21 | 20000
Cc1ccc(NC2=C(Cl)C(=O)c3nc(C)[nH]c3C2=O)cc1 | 800
Cc1nc2c([nH]1)C(=O)/C(=N/c1ccc(Cl)cc1)C(Cl)=C2O | 2800
O=C1C(Cl)=C(Nc2ccc(F)c(F)c2)C(=O)c2[nH]cnc21 | 1100
Cc1nc2c([nH]1)C(=O)/C(=N/c1ccc(Cl)cc1Cl)C(Cl)=C2O | 800
O=C1C(Br)=C(Nc2ccc(C(F)(F)F)cc2)C(=O)c2[nH]cnc21 | 3100
Cc1nc2c([nH]1)C(=O)/C(=N/c1cccc(Cl)c1Cl)C(Cl)=C2O | 600
Cc1nc2c([nH]1)C(=O)/C(=N/c1ccc(C(F)(F)F)cc1)C(Cl)=C2O | 600
COc1c(C)c2c(c(O)c1C/C=C(\C)CCC(=O)O)C(=O)OC2 [MYCOPHENOLIC ACID] | 1000
